{
  "source": "ChEMBL document CHEMBL5042480",
  "about": "“3CL Protease Inhibitors with an Electrophilic Arylketone Moiety as Anti-SARS-CoV-2 Agents” (J Med Chem, 2022)",
  "key": {"[1]": {"assay": "Stability in rat plasma assessed as compound degradation incubated for 6 hrs by quadrupole mass spectrometry coupled UFLC analysis", "type": "ADME, cell-free", "how_it_was_run": "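Compound at 1 μM was incubated in rat plasma at 37 °C for 0, 1, 2 and 6 h. Remaining concentration was measured by LC/MS/MS.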"}, "[2]": {"target": "Cytochrome P450 3A4 (Homo sapiens, UniProt P08684)", "sequence (P08684 whole entry)": "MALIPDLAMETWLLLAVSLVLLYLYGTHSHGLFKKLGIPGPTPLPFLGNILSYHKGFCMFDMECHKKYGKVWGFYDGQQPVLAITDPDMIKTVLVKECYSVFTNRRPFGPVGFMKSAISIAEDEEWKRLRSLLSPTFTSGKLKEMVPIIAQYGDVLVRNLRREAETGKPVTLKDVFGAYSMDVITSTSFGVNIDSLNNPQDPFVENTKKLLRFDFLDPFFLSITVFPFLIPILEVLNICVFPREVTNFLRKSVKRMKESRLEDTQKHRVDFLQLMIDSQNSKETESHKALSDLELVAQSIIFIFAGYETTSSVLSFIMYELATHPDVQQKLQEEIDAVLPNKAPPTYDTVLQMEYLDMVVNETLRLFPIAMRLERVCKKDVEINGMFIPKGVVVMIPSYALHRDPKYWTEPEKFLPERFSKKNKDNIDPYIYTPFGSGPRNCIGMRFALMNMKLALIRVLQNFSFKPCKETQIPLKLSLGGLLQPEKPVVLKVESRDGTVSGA", "assay": "Inhibition of CYP3A4 in human liver microsome at 10 uM", "type": "toxicity", "settings": "microsomes", "how_it_was_run": "(§1)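 Human liver microsomes (0.1 mg protein/mL) were mixed with compound at 10 μM and probe substrates in phosphate buffer pH 7.4: tacrine (CYP1A2), paclitaxel (2C8), tolbutamide (2C9), dextromethorphan (2D6) and midazolam (3A4). Reactions were started with an NADPH-generating system, run 10 min at 37 °C and stopped with acetonitrile. Metabolites were measured by LC/MS/MS and activity expressed as % remaining versus the no-inhibitor control.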"}, "[3]": {"assay": "Total clearance in overnight-fasted Wistar rat at 0.1 mg/kg, iv measured upto 7 hrs by quadrupole mass spectrometry coupled UFLC analysis", "type": "ADME, organism-based", "settings": "in vivo", "how_it_was_run": "(§2)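 Conscious, freely moving male Wistar rats received compound in saline at 4 mL/kg, either i.v. via jugular vein at 0.1 mg/kg or by oral gavage at 0.5 mg/kg. Cannula blood was sampled up to 7 h and plasma measured by LC-MS/MS. Analysis was noncompartmental (trapezoidal AUC); Cmax and tmax were taken as observed, and t1/2 from log-linear terminal regression over at least 3 points. Mean ± SD, n = 5.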"}, "[4]": {"assay": "Apparent permeability in human Caco-2 monolayer cells at 1 uM and measured upto 120 mins by LC-MS/MS analysis", "type": "ADME, cell-based", "how_it_was_run": "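Caco-2 monolayers were grown 21 days on 3.0 μm-pore inserts. They were preincubated 30 min at 37 °C in HBSS with 10 mM HEPES, pH 7.4, and TEER was checked before and after. Transport of compound at 1 μM was run at 37 °C, quantified by LC-MS/MS, and converted to apparent permeability.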"}, "[5]": {"assay": "Volume of distribution in overnight-fasted Wistar rat at 0.1 mg/kg, iv measured upto 7 hrs by quadrupole mass spectrometry coupled UFLC analysis", "type": "ADME, organism-based", "settings": "in vivo", "how_it_was_run": "as §2"}, "[6]": {"assay": "Drug metabolism in human hepatocytes assessed as CYP450-catalysed oxidative pathway mediated metabolite formation at 10 uM incubated upto 2 hrs by LC/UV/MS analysis", "type": "ADME, cell-based, Hepatocyte", "how_it_was_run": "(§3)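 Hepatocytes were suspended at 6 × 10^5 viable cells/mL in KHB buffer and given compound at 10 μM. Incubation was 0 and 2 h at 37 °C under 5% CO2, stopped with acetonitrile. After centrifugation, supernatant metabolites were analysed by LC/UV/MS.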"}, "[7]": {"assay": "Drug metabolism in rat hepatocytes assessed as CYP450-catalysed oxidative pathway mediated metabolite formation at 10 uM incubated upto 2 hrs by LC/UV/MS analysis", "type": "ADME, cell-based, Hepatocyte", "how_it_was_run": "as §3"}, "[8]": {"assay": "MRT (total) in overnight-fasted Wistar rat at 0.5 mg/kg, po measured upto 7 hrs by quadrupole mass spectrometry coupled UFLC analysis", "type": "ADME, organism-based", "settings": "in vivo", "how_it_was_run": "as §2"}, "[9]": {"assay": "Cytotoxicity against African green monkey Vero cells assessed as cell viability incubated for 24 hrs by MTT assay", "type": "toxicity, cell-based", "settings": "chlorocebus sabaeus", "how_it_was_run": "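Vero cells were seeded at 1.0 × 10^4 cells/well and cultured overnight at 37 °C. Compound was added for 24 h, and viability was measured by MTT assay with absorbance at 570 nm.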"}, "[10]": {"assay": "Drug metabolism in human hepatocytes assessed as amide hydrolysis mediated HC-6 metabolite formation at 10 uM incubated upto 2 hrs by LC/UV/MS analysis", "type": "ADME, cell-based, Hepatocyte", "how_it_was_run": "as §3"}, "[11]": {"assay": "Drug metabolism in rat hepatocytes assessed as amide hydrolysis mediated HC-7 metabolite formation at 10 uM incubated upto 2 hrs by LC/UV/MS analysis", "type": "ADME, cell-based, Hepatocyte", "how_it_was_run": "as §3"}, "[12]": {"assay": "MRT (total) in overnight-fasted Wistar rat at 0.1 mg/kg, iv measured upto 7 hrs by quadrupole mass spectrometry coupled UFLC analysis", "type": "ADME, organism-based", "settings": "in vivo", "how_it_was_run": "as §2"}, "[13]": {"tested_on": "SARS-CoV-2", "assay": "Antiviral activity against SARS coronavirus 2 infected in African green monkey Vero cells assessed as blockade of viral proliferation at 10 uM incubated for 48 hrs by cytopathic effect assay", "type": "functional, organism-based", "settings": "Severe acute respiratory syndrome coronavirus 2"}, "[14]": {"assay": "Half life in overnight-fasted Wistar rat at 0.1 mg/kg, iv measured upto 7 hrs by quadrupole mass spectrometry coupled UFLC analysis", "type": "ADME, organism-based", "settings": "in vivo", "how_it_was_run": "as §2"}, "[15]": {"tested_on": "SARS-CoV-2", "assay": "Antiviral activity against SARS coronavirus 2 infected in African green monkey VeroE6/TMPRSS2 cells upto 10 uM in presence of MDR-1 inhibitor CP-100356 measured after 24 hrs post-infection by qRT-PCR analysis", "type": "functional, organism-based", "settings": "Severe acute respiratory syndrome coronavirus 2; Vero; dose microM <=10, time 24.0 hrs"}, "[16]": {"assay": "AUC (0 to infinity) in overnight-fasted Wistar rat at 0.1 mg/kg, iv measured upto 7 hrs by quadrupole mass spectrometry coupled UFLC analysis", "type": "ADME, organism-based", "parameters": "route intravenous, dose 0.1 mg/kg, time <=7", "settings": "in vivo", "how_it_was_run": "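Male Wistar rats, conscious and unrestrained, were given the compound in saline at 4 mL/kg, either as an i.v. bolus via the left jugular vein or by oral gavage. Heparinized blood was drawn from a cannula at set times up to 7 h and the plasma analysed by LC-MS/MS. AUC0–7 and AUC0–∞ came from noncompartmental trapezoidal analysis; mean ± SD, n = 5.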"}, "[17]": {"assay": "Protein binding in human plasma incubated for 6 hrs by quadrupole mass spectrometry coupled UFLC analysis", "type": "ADME, cell-free", "settings": "read-out: PPB"}, "[18]": {"assay": "Cmax in overnight-fasted Wistar rat at 0.5 mg/kg, po measured upto 7 hrs by quadrupole mass spectrometry coupled UFLC analysis", "type": "ADME, organism-based", "parameters": "route oral, dose 0.5 mg/kg, time <=7", "settings": "in vivo", "how_it_was_run": "as §2"}, "[19]": {"target": "T1, Cytochrome P450 2C8 (Homo sapiens, UniProt P10632)", "T1 sequence (P10632 whole entry)": "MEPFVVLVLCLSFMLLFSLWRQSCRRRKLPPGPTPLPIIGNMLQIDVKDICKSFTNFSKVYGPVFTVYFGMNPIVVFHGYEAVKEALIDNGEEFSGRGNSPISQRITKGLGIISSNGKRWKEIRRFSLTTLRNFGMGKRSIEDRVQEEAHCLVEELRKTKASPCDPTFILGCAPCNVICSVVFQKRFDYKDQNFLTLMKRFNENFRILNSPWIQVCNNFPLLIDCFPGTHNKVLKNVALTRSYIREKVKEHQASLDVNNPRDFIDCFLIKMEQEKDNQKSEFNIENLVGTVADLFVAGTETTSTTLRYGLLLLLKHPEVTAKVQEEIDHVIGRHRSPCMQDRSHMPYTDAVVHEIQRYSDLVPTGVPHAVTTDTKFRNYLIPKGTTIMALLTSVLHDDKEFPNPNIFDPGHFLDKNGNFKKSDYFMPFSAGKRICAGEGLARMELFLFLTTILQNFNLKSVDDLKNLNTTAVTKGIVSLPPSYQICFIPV", "assay": "Inhibition of CYP2C8 in human liver microsome at 10 uM", "type": "toxicity", "settings": "microsomes", "how_it_was_run": "as §1"}, "[20]": {"assay": "Drug metabolism in rat hepatocytes assessed as amide hydrolysis mediated HC-5 metabolite formation at 10 uM incubated upto 2 hrs by LC/UV/MS analysis", "type": "ADME, cell-based, Hepatocyte", "how_it_was_run": "as §3"}},
  "note": "Activity calls are given as the source filed them. The rule behind the calls is not given here.",
  "data": [
    {"smiles": "COc1cccc2[nH]c(C(=O)N[C@@H](CC(C)C)C(=O)N[C@@H](C[C@@H]3CCNC3=O)C(=O)c3nc4ccccc4s3)cc12", "values": [
      {"measurement": "Stability", "setting": "[1]", "result": "Stable"},
      {"measurement": "inhibition (INH)", "setting": "[2]", "result": "Not Active"},
      {"measurement": "clearance", "setting": "[3]", "result": 107, "unit": "mL/min/kg"},
      {"measurement": "Papp at 2 h, 1 µM", "setting": "[4]", "result": 18.9, "unit": "×10⁻⁶ cm/s"},
      {"measurement": "Vd", "setting": "[5]", "result": 3.51, "unit": "L/kg"},
      {"measurement": "Drug metabolism", "setting": "[6]", "result": "Metabolite_Detected"},
      {"measurement": "Drug metabolism", "setting": "[7]", "result": "Metabolite_Detected"},
      {"measurement": "MRT", "setting": "[8]", "result": 13.2, "unit": "h"},
      {"measurement": "CC50 at 24 h", "setting": "[9]", "result": "> 100", "unit": "µM"},
      {"measurement": "Drug metabolism", "setting": "[10]", "result": "Metabolite_Detected"},
      {"measurement": "Drug metabolism", "setting": "[11]", "result": "Metabolite_Detected"},
      {"measurement": "MRT", "setting": "[12]", "result": 29.6, "unit": "min"},
      {"measurement": "Activity", "setting": "[13]", "result": "Active"},
      {"measurement": "half-life", "setting": "[14]", "result": 178, "unit": "min"},
      {"measurement": "Activity", "setting": "[15]", "result": "Active"},
      {"measurement": "AUC(0-inf)", "setting": "[16]", "result": 19.7, "unit": "ng·h/mL"},
      {"measurement": "fraction unbound at 6 h", "setting": "[17]", "result": 0.01},
      {"measurement": "Cmax", "setting": "[18]", "result": 1.08, "unit": "ng/mL"},
      {"measurement": "inhibition (INH)", "setting": "[19]", "result": "Active"},
      {"measurement": "Drug metabolism", "setting": "[20]", "result": "Metabolite_Detected"}
    ]}
  ]
}
